Reference: ChEMBL document CHEMBL1122145, “Prostaglandins and congeners, 29. (16RS)-(+/-)-15-Deoxy-16-hydroxy-16-vinyl-prostaglandin E2, an orally and transdermally active hypotensive agent of prolonged duration” (1982)

Assays:
Assay type in all cases: functional
Rattus norvegicus [1] = assay: Intravenous antihypertensive effect in conscious, spontaneously hypertensive rats a dose of 30 ug/kg
In short: (§1)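 Male Okamoto spontaneously hypertensive rats (about 300 ± 20 g), restrained supine. The iliac artery was cannulated to a pressure recorder. After a stabilization period, the sodium salt was injected into the lateral caudal vein: acid dissolved in absolute ethanol, neutralized with 0.6 M NaHCO3, diluted in saline. Maximum fall in mean arterial blood pressure (mmHg), mean of two experiments.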

Rattus norvegicus [2] = assay: Intravenous antihypertensive effect in conscious, spontaneously hypertensive rats a dose of 10 ug/kg; in short: as §1
Rattus norvegicus [3] = assay: Intravenous antihypertensive effect in conscious, spontaneously hypertensive rats a dose of 100 ug/kg; in short: as §1
Rattus norvegicus [4] = assay: Intravenous antihypertensive effect in conscious, spontaneously hypertensive rats, Duration of action was determined at a compound dose of 100 ug/kg
Rattus norvegicus [5] = assay: Intravenous antihypertensive effect in conscious, spontaneously hypertensive rats, Duration of action was determined at a compound dose of 30 ug/kg; 45-50
Rattus norvegicus [6] = assay: Intravenous antihypertensive effect in conscious, spontaneously hypertensive rats, Duration of action was determined at a compound dose of 10 ug/kg; 30-45
Rattus norvegicus [7] = assay: Intravenous antihypertensive effect in conscious, spontaneously hypertensive rats a dose of 500 ug/kg; in short: as §1
Rattus norvegicus [8] = assay: Intravenous, antihypertensive effect in conscious, spontaneously hypertensive rats, Duration of action was determined at a compound dose of 100 ug/kg; 10-20
Rattus norvegicus [9] = assay: Intravenous antihypertensive effect in conscious, spontaneously hypertensive rats, Duration of action was determined at a compound dose of 10 ug/kg
Rattus norvegicus [10] = assay: Intravenous, antihypertensive effect in conscious, spontaneously hypertensive rats, Duration of action was determined at a compound dose of 30 ug/kg
Rattus norvegicus [11] = assay: Intravenous antihypertensive effect in conscious, spontaneously hypertensive rats a dose of 300 ug/kg; in short: as §1
Rattus norvegicus [12] = assay: Intravenous, antihypertensive effect in conscious, spontaneously hypertensive rats, Duration of action was determined at a compound dose of 500 ug/kg; 25-30
Rattus norvegicus [13] = assay: Intravenous, antihypertensive effect in conscious, spontaneously hypertensive rats, Duration of action was determined at a compound dose of 300 ug/kg; 25-30

## C=CC(O)(C/C=C/C1[C@H](O)CC(=O)[C@@H]1C/C=C/CCCC(=O)O)CCCC (stereo partly specified)
Rattus norvegicus [1]
  Max lowering MABP: 55 mmHg
Rattus norvegicus [2]
  Max lowering MABP: 30 mmHg
Rattus norvegicus [3]
  Max lowering MABP: 65 mmHg
Rattus norvegicus [4]
  Duration: >200 min
Rattus norvegicus [5]
  Duration: 45 min
Rattus norvegicus [6]
  Duration: 30 min

## CCCCC[C@H](O)/C=C/[C@H]1[C@H](O)CC(=O)[C@@H]1C/C=C\CCCC(=O)O [DINOPROSTONE]
Rattus norvegicus [7]
  Max lowering MABP: 50 mmHg
Rattus norvegicus [8]
  Duration: 10 min
Rattus norvegicus [9]
  Duration: <5 min
Rattus norvegicus [1]
  Max lowering MABP: 72 mmHg
Rattus norvegicus [2]
  Max lowering MABP: 60 mmHg
Rattus norvegicus [10]
  Duration: <5 min
Rattus norvegicus [11]
  Max lowering MABP: 70 mmHg
Rattus norvegicus [3]
  Max lowering MABP: 72 mmHg
Rattus norvegicus [12]
  Duration: 25 min
Rattus norvegicus [13]
  Duration: 25 min
